Calls of active or inactive are those of the source. The calls are words filed in the database; no cut-off is given here.
Assays:
[1] = system: Mus musculus; experiment: (§1) Neuroprotective activity in C57BL/6 mouse model of ischemia-induced cerebral ischemia model assessed as reduction in apoptosis in hippocampal CA1 region at 1.5 mg/kg, ip administered at onset of reperfusion period and measured at 5 days reperfusion post ischemia by TUNNEL assay relative to control; type: functional; design: scale not given: the % may be the effect or the level left
[2] = system: Mus musculus; experiment: Neuroprotective activity in C57BL/6 mouse model of transient middle cerebral artery occlusion-induced ttransient focal cerebral ischemia assessed decrease in motor deficit by measuring improvement in grip strength at 1.5 to 2 mg/kg, ip measured after 48 hrs post dose by grip strength Test; type: functional; design: scale not given: the % may be the effect or the level left
Outline: (§2)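 Male C57BL/6 mice (9–12 weeks) under isoflurane. Distal MCA compressed 60 min with a needle, occlusion confirmed by laser-Doppler; buprenorphine given sc. Compound given ip at reperfusion onset. Grip strength recorded at 24 and 48 h versus presurgery. Infarct area/volume measured at 48 h from TTC-stained 1 mm coronal sections. n = 8 per group.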

[3] = system: Primary neuron; experiment: Neuroprotective activity against oxygen-glucose deprivation-induced ischemia in Sprague-Dawley rat primary neuronal cells assessed as reduction in lipid peroxidation at 10 to 250 uM measured after 4 hrs of recovery post OGD by fluorometric assay; type: functional, cell-based
[4] = system: Primary neuron; experiment: Neuroprotective activity against oxygen-glucose deprivation-induced ischemia in Sprague-Dawley rat primary neuronal cells assessed as reduction in ROS generation at 10 to 250 uM measured after 2 hrs of recovery post OGD by fluorometric assay; type: functional, cell-based
Outline: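 Primary rat cortical neurons exposed to 4 h OGD; compound added at onset of recovery together with a cell-permeable ROS probe. Fluorescence (ex 490/em 535 nm) read after 2 h recovery and expressed as % of control. Mean of four independent experiments.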

[5] = system: Rattus norvegicus; experiment: Antiinflammatory activity in Fisher 344 rat model of carrageenan-induced edema assessed as inhibition of carrageenan-induced paw edema at 0.01 mmol/kg, ip dosed simultaneously with carrageenan injection relative to control; type: functional; conditions: Fisher 344, ip
Outline: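 Fisher 344 rats (150–200 g), both sexes. Edema was induced by intradermal injection of 0.1 mL 2% carrageenan in water into the right hind paw. Compound was suspended in water with a few drops of Tween 80. Rats were euthanized 3.5 h later. The injected-minus-uninjected paw weight difference was compared with water or Tween-water controls as % inhibition. Mean of two experiments, n = 6 each.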

[6] = Neuroprotective activity against oxygen-glucose deprivation-induced cell death in Sprague-Dawley rat primary neuronal cells assessed as cell viability at 250 uM treated at onset of recovery period and measured at 24 hrs of recovery by MTT assay relative to control; type: functional; conditions: Primary neuron, read-out: Activity
Outline: (§3)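 Rat cortical neurons from E16–17 Sprague-Dawley embryos, used at 6–7 days in serum-free medium. OGD: glucose-free medium bubbled with 95% N2/5% CO2, <0.1% O2, 6.5% CO2, 37 °C, 4 h. Compound added at start of 24 h normoxic recovery. Viability by MTT (0.2 mg/mL, 1.5 h), lysis with HCl/SDS, read at 595/690 nm, relative to 100% control. Four to eight culture batches, each in quadruplicate.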

[7] = Antioxidant activity assessed as superoxide anion scavenging activity at 0.1 mM pH 7.4 after 10 mins by NBT assay; type: functional
Outline: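 Superoxide generated by xanthine/xanthine oxidase (0.07 U/mL) in 0.1 M phosphate buffer pH 7.4 containing NBT and compound at 0.1 mM final. After 10 min at rt, absorbance read at 560 nm. Caffeic acid as standard.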

[8] = target: Lipoxygenase (Glycine max) (UniProt Q39829); experiment: Inhibition of soybean lipoxygenase at 1 to 100 uM using sodium linoleate as substrate by UV-based analysis relative to control
Outline: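 Soybean lipoxygenase (enzyme 1/9 ×10⁻⁴ w/v in saline) incubated at rt with 0.1 mM sodium linoleate and compound in DMSO, at several concentrations from 1 to 100 µM diluted from 10 mM stock. Conversion to 13-hydroperoxylinoleic acid recorded at 234 nm; IC50 derived. NDGA as reference inhibitor.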

[9] = Antiinflammatory activity assessed as NO release at 100 uM after 60 mins in presence of L-cysteine by Griess reagent-based relative to control; type: functional
Outline: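 NO-release test: compound at 100 μM final (from DMSO) in 50 mM phosphate buffer pH 7.4 containing 1 mM L-cysteine, 60 min at 37 °C. Reaction mixture then treated with Griess reagent, left 10 min at rt, absorbance read at 540 nm. Sodium nitroprusside as standard. Mean of three to four determinations.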

[10] = (§4) Cytotoxicity in oxygen-glucose deprivation-induced Sprague-Dawley rat primary neuronal cells assessed as reduction in cell viability at 250 uM pretreated for 24 hrs followed by OGD challenge for 4 hrs and measured after 24 hrs of recovery period post OGD measured by MTT assay; type: cell-based; conditions: primary neuron
Outline: (§5)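 Rat cortical neuron cultures (E16–17 Sprague-Dawley, 6–7 days in vitro) treated with compound (1–250 µM range) 24 h before 4 h OGD at <0.1% O2, 37 °C. Cells then recovered 24 h under normoxia with glucose. Viability by MTT absorbance at 595/690 nm, relative to untreated control.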

[11] = system: Mus musculus; experiment: Neuroprotective activity in C57BL/6 mouse model of transient middle cerebral artery occlusion-induced ttransient focal cerebral ischemia assessed decrease in size of ischemic lesion at 2 mg/kg, ip measured after 48 hrs post dose relative to control; type: functional; design: scale not given: the % may be the effect or the level left; outline: as §2
[12] = system: Primary neuron; experiment: as §4, with “Neuroprotective activity against” for “Cytotoxicity in”, “deprivation-induced cell death in” for “deprivation-induced”, “increase” for “reduction”, “10” for “250”; type: functional, cell-based; outline: as §5
[13] = system: Mus musculus; experiment: Neuroprotective activity in C57BL/6 mouse model of ischemia-induced cerebral ischemia model assessed reduction in neurodeficit score at 1.5 mg/kg, ip administered at onset of reperfusion period and measured at 5 days reperfusion post ischemia; type: functional, organism-based
[14] = Antioxidant activity assessed as DPPH free radical scavenging activity at 0.1 mM measured after 20 to 60 mins; type: functional
Outline: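 DPPH 0.1 mM in absolute ethanol with compound at 0.1 mM final (from DMSO). Absorbance at 517 nm recorded after 20 and 60 min at rt. NDGA as standard.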

[15] = system: Mus musculus; experiment: as §1, with “assessed” for “assessed as”, “neuronal cell death” for “apoptosis”, “cortical” for “hippocampal CA1”, “Fluoro-Jade-staining” for “TUNNEL”, “assay based” for “assay”; type: functional; design: scale not given: the % may be the effect or the level left
[16] = system: Mus musculus; experiment: Neuroprotective activity in C57BL/6 mouse model of transient middle cerebral artery occlusion-induced ttransient focal cerebral ischemia assessed decrease in motor deficit at 1.5 to 2 mg/kg, ip measured after 48 hrs post dose by grip strength Test; type: functional, organism-based; outline: as §2
[17] = Antioxidant activity assessed as inhibition of linoleic acid peroxidation activity at 10 uL; type: functional; design: scale not given: the % may be the effect or the level left
Outline: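 AAPH-initiated peroxidation of sodium linoleate dispersion (16 mM, 10 μL) in 0.05 M phosphate buffer pH 7.4 at 37 °C under air. Initiator was 50 μL of 40 mM AAPH, with 10 μL compound added. Conjugated diene hydroperoxide followed at 234 nm. Trolox as reference.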

[18] = system: Mus musculus; experiment: Neuroprotective activity in C57BL/6 mouse model of transient middle cerebral artery occlusion-induced ttransient focal cerebral ischemia assessed decrease in motor deficit at 2 mg/kg, ip measured after 24 hrs post dose by grip strength Test; type: functional, organism-based; outline: as §2
[19] = Neuroprotective activity against oxygen-glucose deprivation-induced cell death in Sprague-Dawley rat primary neuronal cells assessed as cell viability at 10 uM treated at onset of recovery period and measured at 24 hrs of recovery by MTT assay relative to control; type: functional; conditions: Primary neuron, read-out: Activity; outline: as §3
[20] = system: Mus musculus; experiment: Neuroprotective activity in C57BL/6 mouse model of ischemia-induced cerebral ischemia model assessed as reduction in apoptosis in cortical region at 1.5 mg/kg, ip administered at onset of reperfusion period and measured at 5 days reperfusion post ischemia by TUNNEL assay relative to control; type: functional; design: scale not given: the % may be the effect or the level left
[21] = Antioxidant activity assessed as hydroxyl radical scavenging activity at 0.1 mM measured after 30 mins; type: functional
Outline: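 Hydroxyl radicals from Fe3+/ascorbic acid: EDTA 0.1 mM, Fe3+ 167 μM, DMSO 33 mM, compound 0.1 mM and ascorbic acid 10 mM in 50 mM phosphate buffer pH 7.4. Incubated 37 °C for 30 min, stopped with 17% w/v TCA. Read-out is inhibition of formaldehyde formation, given as % scavenging. Trolox as reference.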

[22] = Neuroprotective activity against oxygen-glucose deprivation-induced cell death in Sprague-Dawley rat primary neuronal cells assessed as cell viability at 100 uM treated at onset of recovery period and measured at 24 hrs of recovery by MTT assay relative to control; type: functional; conditions: Primary neuron, read-out: Activity; outline: as §3
[23] = Antioxidant activity assessed as ABTS radical cation scavenging activity by measuring trolox equivalents at 10 uL after 1 min; type: functional
Outline: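 ABTS radical cation made from 2 mM aqueous ABTS plus 0.17 mM potassium persulfate in 20 mM phosphate buffer pH 7.4, kept 12–16 h dark at rt. Diluted with ethanol to A734 0.70, then mixed with 10 μL compound from 10 mM stock. Absorbance read at rt 1 min after mixing. Trolox as standard.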

[24] = system: Mus musculus; experiment: as §1, with “assessed” for “assessed as”, “neuronal cell death” for “apoptosis”, “Fluoro-Jade-staining” for “TUNNEL”, “assay based” for “assay”; type: functional; design: scale not given: the % may be the effect or the level left

For `COc1ccc2nc(Cl)c(/C=[N+](\[O-])C(C)(C)C)cc2c1`, the Activity [1] was 39%, the Activity [2] was 11.8% and the Activity [3] was “Active”. The Activity [4] was “Active”, the inhibition in vivo at 10 µmol/kg [5] was 48.5% and the viability at 250 µM [6] was 65.9%. The Activity [7] was 5%, the inhibition [8] was 29% and the Activity [9] was 3%. For the same compound, the Activity [10] was “Toxic”, the Activity [11] was 44% and the Activity [12] was “Active”. For the same compound, the Activity [13] was “Active”, the Activity [14] was 4% and the Activity [15] was 90%. For the same compound, the Activity [16] was “Active”, the Activity [17] was 22% and the Activity [18] was “Active”. For the same compound, the viability at 10 µM [19] was 52%, the Activity [20] was 84% and the Activity [21] was 100%. The viability at 100 µM [22] was 77.1%, the Activity [23] was 7% and the Activity [24] was 33%.

— ChEMBL document CHEMBL4422671, “New Quinolylnitrones for Stroke Therapy: Antioxidant and Neuroprotective ( Z)- N- tert-Butyl-1-(2-chloro-6-methoxyquinolin-3-yl)methanimine Oxide as a New Lead-Compound for Ischemic Stroke Treatment” (J Med Chem, 2019)
